Source: PubChem BioAssay (Johns Hopkins Ion Channel Center)
A selection: hits, their analogues and other compounds. The true share with any hit is near 3.1%.
KCNK9 block: blocks the human KCNK9 two-pore domain potassium channel; Q9NPC2; HEK293 KCNK9, FluxOR thallium flux fluorescence; stronger effect = lower value; B-score at 10 µM; 310,000 tested, 1.2% active; AID 488922;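 active = ratio B-score over 3 SD below the library mean, with starting fluorescence within 5 SD of its mean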;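 also: negative B-score means less thallium flux so channel inhibition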
KCNQ1 block: blocks the human KCNQ1 potassium channel | CHO-K1 KCNQ1, FluxOR thallium flux fluorescence; stronger effect = higher value | P51787 | 310,000 tested, 1.3% active | B-score at 10 µM;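 active = compounds whose thallium flux B-score, printed positive for inhibition, exceeds three library SD while starting fluorescence stays within three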;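 also: channel opened by potassium depolarization with thallium stimulus after 20 min compound exposure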
KCNK3 block: human KCNK3 channel inhibition, primary screen; B-score at 10 µM; O14649; CHO-KCNK3 thallium flux, FluxOR fluorescence; stronger effect = lower value; 340,000 tested, 0.84% active;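 active = B-score under library mean minus 4 SD, starting fluorescence ratio at most library mean plus 5 SD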;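 also: more negative B-score means stronger inhibition of thallium flux through KCNK3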
hERG protect: hERG (human) protection from proarrhythmic block; 310,000 tested, 0.51% active; CHO-hERG, FluxOR thallium flux, dofetilide IC70 present; activation (rescue from dofetilide block), less the hit threshold, % at 10 µM; Q12809;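 active = activation above the mean of controls blocked by dofetilide plus 5 SD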;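 also: thallium influx through hERG after potassium depolarization seen as dye fluorescence rise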
Target sequence (Q12809 whole entry, looked up): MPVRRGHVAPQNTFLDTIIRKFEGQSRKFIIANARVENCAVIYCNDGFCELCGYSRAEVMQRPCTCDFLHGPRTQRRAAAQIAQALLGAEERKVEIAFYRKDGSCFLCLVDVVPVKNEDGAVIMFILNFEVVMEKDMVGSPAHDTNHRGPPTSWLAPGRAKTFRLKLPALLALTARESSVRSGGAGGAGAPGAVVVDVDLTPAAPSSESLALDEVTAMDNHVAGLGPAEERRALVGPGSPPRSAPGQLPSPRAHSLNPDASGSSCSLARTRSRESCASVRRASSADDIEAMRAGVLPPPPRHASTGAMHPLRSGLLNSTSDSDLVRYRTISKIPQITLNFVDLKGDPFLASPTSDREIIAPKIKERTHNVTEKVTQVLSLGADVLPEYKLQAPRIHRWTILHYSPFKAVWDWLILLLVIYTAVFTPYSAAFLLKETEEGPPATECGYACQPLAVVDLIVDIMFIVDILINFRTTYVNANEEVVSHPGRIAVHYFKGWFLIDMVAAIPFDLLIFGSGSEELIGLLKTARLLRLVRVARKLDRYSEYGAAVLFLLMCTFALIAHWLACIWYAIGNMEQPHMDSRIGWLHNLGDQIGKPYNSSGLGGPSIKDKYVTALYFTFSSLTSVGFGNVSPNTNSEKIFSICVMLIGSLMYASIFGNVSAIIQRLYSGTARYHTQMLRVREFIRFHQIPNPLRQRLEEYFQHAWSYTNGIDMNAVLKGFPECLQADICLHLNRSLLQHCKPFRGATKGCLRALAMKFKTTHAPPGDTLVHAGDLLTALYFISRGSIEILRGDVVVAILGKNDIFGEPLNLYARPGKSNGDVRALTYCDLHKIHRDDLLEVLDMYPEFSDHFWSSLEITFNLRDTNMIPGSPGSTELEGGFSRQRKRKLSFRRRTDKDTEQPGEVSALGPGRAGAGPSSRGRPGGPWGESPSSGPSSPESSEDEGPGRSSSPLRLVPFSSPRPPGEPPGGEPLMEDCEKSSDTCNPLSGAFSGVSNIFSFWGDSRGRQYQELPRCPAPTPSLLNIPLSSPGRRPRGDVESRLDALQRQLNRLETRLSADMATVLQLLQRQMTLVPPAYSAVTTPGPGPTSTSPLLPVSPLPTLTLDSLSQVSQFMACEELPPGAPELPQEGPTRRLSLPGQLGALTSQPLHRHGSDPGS
KCNQ1 act: potentiates or activates the human KCNQ1 potassium channel; P51787; CHO-K1 KCNQ1, thallium flux FluxOR fluorescence; stronger effect = higher value; B-score at 10 µM; 310,000 tested, 0.35% active;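 active = fluorescence ratio B-score, a plate-corrected score, at least three library SD, with initial intensity B-score within 5 SD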
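Medium – assay buffer, equal DMSO in all wells · Material – CHO-K1 cell line with stable KCNQ1 potassium channel expression · Signal – kinetic FluxOR thallium fluorescence, 10-s 1-Hz baseline, 110-s post-stimulus read · Compound – single concentration per compound, DMSO matched to controls · Schedule – 37 °C overnight plating, 90-min dark dye load, 20-min compound pretreatment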
Of the large screens only hits and unclear results are named; the others gave an inactive call.

CCn1cc(/C=N/NC(=O)c2ccc3c(c2)OCO3)c(C)n1	none
O=C(Nc1nnc(-c2ccccc2)s1)c1cc(S(=O)(=O)N2CCOCC2)c(Cl)cc1Cl	none
Cc1nn(C(C)C(=O)N/N=C/c2ccc(N(C)C)cc2)c(C)c1[N+](=O)[O-] (configuration not stated)	KCNK9 block -7.9
Cc1cc(NC(=O)c2ccc(Cl)cc2)c(C)cc1O	none
O=C(Cn1c(C(F)(F)F)nc2ccccc21)Nc1ccccc1N1CCOCC1	none
Fc1ccc(-n2cc(-c3ccccc3)c3c(=S)nc[nH]c32)cc1	KCNQ1 act 10
COC(=O)c1cc(=O)n(Cc2ccc3c(c2)OCO3)c(=Nc2ccc(F)cc2)s1	KCNK9 block -8, KCNQ1 block 6
CC(C)(C)C(=O)Nc1cccc(OC(F)(F)C(F)Cl)c1 (configuration not stated)	KCNK9 block -7
COc1ccccc1C(=O)NNC(=O)C(=O)Nc1ccc(C)cc1	hERG protect 47
CCCCn1c(SCC(=O)NCc2ccco2)nc2ccccc2c1=O	none
CC(=O)Nc1ccc2c(c1)C(N1CC3CCC(CC3)C1)c1ccccc1-2 (configuration not stated)	KCNK3 block -10 (no result: KCNK9 block, KCNQ1 block, hERG protect, KCNQ1 act)
COc1ccc(-c2[nH]n(-c3ccc([N+](=O)[O-])cc3)c(=O)c2C=NCc2ccc(F)cc2)cc1	none
CCN1/C(=C/C=C/c2oc3ccc4ccccc4c3[n+]2CC)Oc2ccc3ccccc3c21	KCNQ1 block 10 (no result: KCNK3 block)
CS(=O)(=O)N1N=C(c2ccco2)CC1c1ccccc1 (configuration not stated)	none
COc1cc(/C=N/NC(=O)Nc2ccccc2)ccc1OC(C)=O	none
CCc1nnc(NC(=O)CSc2nnc(-c3ccoc3C)n2-c2cccc(C)c2)s1	none
Cc1cccc(C(=O)N2CCCC(Nc3ccc(F)c(F)c3)C2)n1 (configuration not stated)	none
O=C(NNc1nc2c(F)cccc2s1)c1cc(=O)c2ccccc2o1	none
COc1ccccc1C(=O)NNC(=O)C(=O)Nc1ccc(C)c(Cl)c1	hERG protect 61, KCNQ1 act 94
COc1cccc(N=Nc2ccc3cccnc3c2O)c1	KCNQ1 act 9
CCN(CC)c1ccc(/C=C(\C#N)c2ccccn2)cc1	KCNQ1 block 6, KCNK3 block -11
CCCCCCCCCn1c2c(c(=N)c3c1CCC3)CCCC2	KCNQ1 block 10, KCNK3 block -12
Oc1ccc(N=Nc2nc(-c3ccccc3)c(-c3ccccc3)[nH]2)cc1	KCNK9 block -7.4
COc1ccc(Nc2c(-c3ccc(C)cc3)nc3cnccn23)cc1	none
COC(=O)C(Cc1ccccc1)NC(=O)CNS(=O)(=O)c1ccc(Br)cc1 (configuration not stated)	none
O=S(=O)(CCSc1ccccn1)c1nc2ccccc2s1	KCNQ1 block 6
Cc1nc(SCC(=O)NCc2ccco2)nc(C)c1C	none
Cc1ccc(OC(=O)c2ccc(S(=O)(=O)N(C)C)cc2)c(-n2nc3ccccc3n2)c1	none
CC(C)CC1(C2CCCC2)NC(=O)NC1=O (configuration not stated)	none (no result: KCNK9 block, KCNQ1 block, hERG protect, KCNQ1 act)
Cc1ccc(CN(C)C(=O)c2ccccc2Sc2ccccc2C#N)cc1	none
O=C(CSc1ncnc2c1cnn2-c1ccc(Cl)cc1)NCc1ccc2c(c1)OCO2	hERG protect 4.7
O=C(Nc1ccc(F)cc1)Nc1ccccc1F	none
O=C(COC(=O)C1C2CC3OC(=O)C1C3C2)Nc1ccc(Cl)cc1 (configuration not stated)	hERG protect 12, KCNQ1 act 17
CCOC(=O)c1c(C)[nH]c(C(=O)CN(C)CC(=O)Nc2ccccc2C(F)(F)F)c1C	KCNK3 block -8.8 (no result: KCNK9 block, KCNQ1 block, hERG protect, KCNQ1 act)
Nc1ccc(C23CC4CC(CC(CO)(C4)C2)C3)cc1	none
CC(C)C[C@@H](C(=O)O)N(Cc1cccc(CN([C@@H](CC(C)C)C(=O)O)S(C)(=O)=O)c1)S(C)(=O)=O	hERG protect 4.7
Clc1ccc(-c2csc(N3CCc4ccccc4C3)n2)cc1	KCNQ1 act 10
CC(C)CN(C(=O)c1ccc2c(c1)OCCO2)c1c(N)n(Cc2ccccc2)c(=O)[nH]c1=O	none
O=C(NN=C1c2ccccc2-c2ccccc21)c1cccc(Br)c1	hERG protect 46, KCNQ1 act 18
c1ccc(OCc2noc(CN3CC[C@@H]4CCCC[C@H]4C3)n2)cc1	none
CCOC(=O)c1ccccc1OC(=O)CS(=O)c1ccccc1[N+](=O)[O-] (configuration not stated)	KCNQ1 block 6
Cc1ccc(OCC(=O)NNC(=S)NC(=O)c2ccc(Br)o2)c(C)c1	KCNQ1 act 69
CCOC(=O)CC1C(=O)NCCN1C1CCCC1 (configuration not stated)	none
C/C(N)=C(/C#N)C(=O)CSc1nc2ccccc2c(=O)n1Cc1ccc(F)cc1	KCNQ1 act 8
CCc1ccc(NC(=O)C2CCCN2c2nn3c(=O)cc(C)nc3s2)cc1 (configuration not stated)	none
CCC1=C(OC(=O)N(CC)CC)N2C(=O)OC(=NCCc3c[nH]c4ccccc34)[C@]2(Cc2ccccc2)[C@H]2C1=CC[C@H]1C(=O)N(CC)C(=O)[C@H]12	KCNK9 block -6.8
O=C(NNC(=O)c1ccc(Cn2cccn2)o1)NC12CC3CC(CC(C3)C1)C2	none
O=C(NC1CCCCC1)C(c1cccs1)N(Cc1cccs1)C(=O)c1cccs1 (configuration not stated)	KCNQ1 block 8
CC(=O)NS(=O)(=O)c1ccc(NC(=O)CC23CC4CC(CC(Br)(C4)C2)C3)cc1	none
CCOC(=O)c1ccc(NC(=O)CSC2=NN3CCCC(=O)N=C3S2)cc1	none
CCc1cc2c(-c3ccccc3)cc(=O)oc2cc1OCC(C)=O	none
OC(CNCCc1ccc(Cl)cc1)COc1cc(Cl)ccc1Cl (configuration not stated)	KCNQ1 block 9
CCOC(=O)c1ccccc1NC(=O)N1CCn2c(C)ccc2C1CC (configuration not stated)	none
c1ccc(-c2c(-c3ccccc3)n(Cc3ccco3)c3ncnc(NCCCn4ccnc4)c23)cc1	KCNQ1 block 12
COc1ccc2c(C)cc(SCC(=O)N(C)C3CCS(=O)(=O)C3)nc2c1 (configuration not stated)	none
CC(=O)c1cc(Cl)ccc1OCC(=O)Nc1cccc(S(=O)(=O)N2CCCC2)c1	none (no result: KCNK9 block, KCNQ1 block, hERG protect, KCNQ1 act)
Cc1nc(SCC(=O)NC(=O)NCc2ccco2)nc(C)c1C	hERG protect 6.7
CCOC(=O)c1c(C)[nH]c(N=Nc2cccc(C)c2)c1C	none
N#CCCN1CCN(C(=S)c2ccc(-c3cc(Cl)ccc3Cl)o2)CC1	KCNK9 block -7.8
COC(=O)c1nc2cc3c(cc2c(C)c1C(=O)OC)OCO3	none
CN(/N=C/c1cc(Br)cc(Br)c1O)c1cccc(C(F)(F)F)n1	KCNK9 block -7.1
CCc1ccc(OCc2nnc(SCC(=O)NC3CCCCC3)o2)cc1	none
